Shown is part of a subset that was picked to be rich in hits.
HCT116 PTEN-null: growth suppression of PTEN-null HCT116, primary screen, cell-based, CellTiter-Glo | HCT116 PTEN-null viability, 60 h; active compounds read low | viability, % at 10 µM | actives 1.2% (n = 140,000);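 active = viability at or below a set limit, 4 SD under the median of all tested compounds, cut at about 3.7% in these data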;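 note: PTEN knockout HCT116 line with beta catenin targeted HCT116 as companion control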
Lung fibro prol: antiproliferative effect on LL 47 fibroblasts – human, LL 47 cells, CellTiter-Glo luminescence, primary screen; viability, % at 10 µM; LL 47 human lung fibroblast viability, ATP luminescence; active compounds read low; actives 1.1% (n = 85,000);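 active = viability at or below 50% in the single dose screen; inactive = viability above 50%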;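 note: compound exposure lasted 72 h before the ATP readout; 100% = median luminescence of untreated cell-only wells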
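Material: human LL 47 lung fibroblast cells; quantity: 1,150 cells/well; medium: IMEM plus 15% FBS; doses: 0.1% DMSO in all compound wells; timing: overnight attachment after seeding, then 72 h compound exposure at 37 °C; detection: CellTiter-Glo luminescence; measure: % viability of median cell-only signal; controls: cell-only wells, no compound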
Calb biofilm kill: clotrimazole potentiators killing Candida biofilms, primary screen, with clotrimazole, Alamar Blue; inhibition, % at 6 µM; AID 834, 2007; C. albicans biofilm + clotrimazole; actives 0.14% (n = 85,000);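 active = inhibition above 20%; inactive = inhibition below 20%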;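 note: preformed 24 hr biofilms exposed to compound for 48 hr; 0% = biofilm without compound and 100% = blank killed by clotrimazole plus chlorhexidine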
H69AR growth 86K: proliferation blockers of H69AR lung cancer cells, primary screen, cell-based, human, 86K library; actives 6% (n = 85,000); H69AR lung tumor viability, ATP luminescence, 72 h; active compounds read low; viability, % at 10 µM;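 active = viability at or below 40%; inactive = viability above 40%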;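 note: multidrug resistant small cell line overexpressing MRP-1 efflux transporter; 100% = mean luminescence of untreated control wells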
HUVEC inhibit: inhibitors of HUVEC proliferation, primary screen, cell-based, 384-well. CellTiter-Glo luminescence, 72 h; active compounds read low. viability, % at 10 µM (by protocol). actives 1.1% (n = 86,000);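 active = viability at or below 30%; inactive = viability above 30%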;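 note: 100% = median luminescence of DMSO-only cell control wells on each plate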
bCat KO growth: primary screen for growth suppressors in beta-catenin knockout HCT116 cells (colon tumor, human); HCT116 beta-catenin knockout viability, CellTiter-Glo, 60 h; active compounds read low; viability, % at 10 µM; actives 1.5% (n = 140,000);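 active = viability at or under a set limit, the compound median less 4 SD, cut at about 6% in these data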;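 note: 0% = Hyamine 1622 control at 20 µM and 100% = untreated cell control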
An asterisk follows results filed as active; . = not tested or not shown.

SMILES | HCT116 PTEN-null | Lung fibro prol | Calb biofilm kill | H69AR growth 86K | HUVEC inhibit | bCat KO growth
CCCCCCS(=O)Cc1ccccc1 (stereo not given) | 99 | 109 | 2 | 92 | 99 | 102
Cc1ccc(/C=N/Nc2ncc(Cl)cc2Cl)s1 | 41 | 47* | 8 | 50 | 62 | 36
COc1ccc(C2C(C#N)=C(N)Oc3c2sc2nc(C)cc(C)c32)cc1 (stereo not given) | 0.6* | . | . | . | . | 0.9*
CCC(c1nnnn1CCc1ccccc1)N(Cc1ccco1)Cc1cc2c(C)ccc(C)c2[nH]c1=O (stereo not given) | 27 | 87 | 9 | 24* | 78 | 42
COc1ccccc1NC(=O)CC1C(=O)NCCN1C(=O)Nc1ccc(Cl)c(Cl)c1 (stereo not given) | 39 | 86 | 10 | 53 | 15* | 59
O=C(CSc1nc(-c2cccs2)cc(C(F)(F)F)n1)Nc1cc(OCC(F)(F)F)cc([N+](=O)[O-])c1 | 9 | . | . | . | . | 2.1*
Cc1cc(C)c2c(N)c3cccc(C)c3nc2n1 | 2.5* | . | . | . | . | 2.5*
Cc1nc([N+](=O)[O-])c(Sc2nc3ccccc3n2C)n1Cc1ccccc1 | 1.8* | . | . | . | . | 2.7*
O=C(Oc1ccccc1)c1cc2ccccc2o1 | 104 | 95 | 6 | 84 | 101 | 98
CC(CNC(=O)C(=O)NC(C)CCc1ccccc1)Cc1ccccc1 (stereo not given) | 36 | . | . | . | . | 58
O=C(CN1CCCCC1)N1CCCc2ccccc21 | 90 | . | . | . | . | 84
O=C1CC(c2ccsc2)c2cc3c(cc2N1)OCCO3 (stereo not given) | 72 | 92 | -1 | 27* | 92 | 62
Cc1ccc2oc3c(c(=O)c2c1)C(c1cccc(O)c1)N(c1ccccn1)C3=O (stereo not given) | 54 | 98 | 15 | 86 | 90 | 58
O=C1C=C(c2ccccc2)C(=O)N1Nc1ccccc1 | 102 | 67 | 5 | 1.3* | 73 | 100
CCc1ccc2[nH]c(=O)c(CN(CCCN3CCOCC3)C(=O)Nc3cccc(Cl)c3)cc2c1 | 1.9* | 61 | 0 | 29* | 15* | 1.9*
CCCC(O)(c1ccc(Cl)cc1)C(CN1CCOCC1)c1ccccc1 (stereo not given) | 55 | 96 | 6 | 40* | 106 | 51
COc1cc(OC)c(/C=N/n2c(C)nnc2C)c(OC)c1 | 91 | . | . | . | . | 83
COc1ccc([N+](=O)[O-])cc1NC(=S)NC(NC(=O)Cc1ccc(OC)c(OC)c1)C(Cl)(Cl)Cl (stereo not given) | 4 | . | . | . | . | 4.9*
O=C(CNc1ccc(Br)cc1)NNC1=NCCC1 | 97 | . | . | . | . | 84
COc1ccc(C(=O)n2nc(-c3ccccc3)nc2SC)cc1 | 59 | . | . | . | . | 71
Cc1ccc(S(=O)(=O)N(CCCO)CC(O)CON=C2c3ccccc3-c3ccccc32)cc1 (stereo not given) | 46 | . | . | . | . | 55
O=C(Nc1ccc([N+](=O)[O-])cc1)C1CC1(c1ccccc1)c1ccccc1 (stereo not given) | 66 | . | . | . | . | 73
Cc1cccc(C)c1NC(=O)CSc1nc(-c2ccco2)cc(C(F)(F)F)n1 | 31 | 81 | 8 | 30* | 59 | 45
O=C(CSc1nc2ccccc2[nH]1)Nc1ccc(F)cc1 | 92 | 102 | 14 | 102 | 94 | 90
Cc1ccc2nc3c(c(N)c2c1)CCN3c1ccccc1 | 79 | 89 | -4 | 73 | 88 | 86
SMILES | HCT116 PTEN-null | Lung fibro prol | Calb biofilm kill | H69AR growth 86K | HUVEC inhibit | bCat KO growth
CCc1[nH]nc2c1C(c1ccsc1)C(C#N)=C(N)O2 (stereo not given) | 96 | 98 | 4 | 61 | 82 | 82
COc1ccc(OC)c(S(=O)(=O)Nc2cc(OC)c(Cl)cc2OC)c1 | 70 | 102 | 2 | 88 | 96 | 76
CC(C)C(c1nnnn1C(C)(C)C)N1CCN(c2cccc(Cl)c2)CC1 (stereo not given) | 72 | 98 | 8 | 73 | 98 | 59
CCOC(=O)C(C(=O)Nc1ccccc1)C1CCCCC1 (stereo not given) | 75 | 83 | 2 | 91 | 85 | 72
Cc1c(Cl)cccc1-n1c(SCC(=O)NCc2ccccc2Cl)nnc1-c1ccncc1 | 78 | 94 | 5 | 21* | 86 | 87
O=C(Nc1ccc(Cl)c(Cl)c1)Nc1nnc(CSc2ccccc2)s1 | 2.6* | . | . | . | . | 2.2*
CC1CCN(C2=C(NS(=O)(=O)c3ccc(Cl)cc3)C(=O)c3ccccc3C2=O)CC1 | 39 | . | . | . | . | 46
CCN(CC)c1ccc(C(=O)OCc2cc(=O)oc3cc(O)ccc23)cc1 | 0.2* | . | . | . | . | 0.9*
COc1ccccc1N/C(N)=N/c1nc(CSc2ccc(C)cc2)cc(=O)[nH]1 | 63 | . | -5 | 23* | 59 | 72
CCOC(=O)C(C(=O)Nc1ccc(C)cc1)C1CCCCC1 (stereo not given) | 75 | 89 | 2 | 23* | 80 | 87
CC(=O)O[C@@H]1[C@@]2(C)O[C@H]2CC[C@]23O[C@H]2[C@H](OC3=O)C2=C(C)C(=O)O[C@@]21O | 96 | . | . | . | . | 99
CC(C)(C)c1ccc(OCCC(=O)Nc2cccc(S(=O)(=O)N3CCCCC3)c2)cc1 | 75 | . | . | . | . | 75
Cc1cc(C)c(NC(=O)COc2ccccc2C(=O)Nc2ccc3c(c2)oc2ccccc23)c(C)c1 | 48 | 47* | -1 | 26* | 82 | 67
Cc1ccc(C(=O)c2coc3c2C(=O)C(=O)c2ccccc2-3)cc1 | 1.4* | 47* | 3 | 1.8* | 3.5* | 1.8*
CCC(C)(C)n1nnnc1C(c1cc2cc(C)cc(C)c2[nH]c1=O)N1CCN(Cc2ccc3c(c2)OCO3)CC1 (stereo not given) | 67 | 25* | 3 | 8.6* | 93 | 71
COc1cccc(C(=O)Nc2ccc3c(c2)C(=O)c2ccccc2C3=O)c1 | 70 | . | . | . | . | 67
Cc1ccc(C)c2[nH]c(=O)c(CN(CCN3CCCC3)C(=O)Nc3cccc(Cl)c3)cc12 | 1.8* | 28* | -4 | 0.6* | 21* | 3.0*
O=c1oc2ccccc2cc1-c1nnc(-c2cccc(Br)c2)o1 | . | 107 | 9 | 38* | 99 | .
Fc1ccc(CSc2nnc(-c3cccs3)o2)cc1 | 89 | 98 | 6 | 91 | 109 | 101
CC1(C)Cc2nc3sc4c(SCC(=O)NCc5ccco5)ncnc4c3cc2CO1 | 97 | 62 | 9 | 26* | 75 | 106
Cn1cccc1/C=C1\SC(=S)N(NC(=O)c2cccc(Cl)c2)C1=O | 101 | . | . | . | . | 105
O=C(CNC(=O)c1ccccc1Cl)N/N=C/C=C/c1ccccc1 | 102 | . | . | . | . | 93
O=C(/C=C/c1cccs1)Nc1ccc(Br)cn1 | 11 | . | . | . | . | 13
COc1ccc(/C=C/C(O)=C2/C(=O)N(C)C3(C)CC2c2ccccc2O3)cc1 (stereo not given) | 1.4* | 76 | 2 | 3.0* | 82 | 1.8*
Cc1ccc(NC(=S)N2CCN(c3ncccn3)CC2)c(C)c1 | 106 | . | . | . | . | 86

Assay outcomes from PubChem.
